One compound from ChEMBL document CHEMBL4765431, “Novel phthalide derivatives: Synthesis and anti-inflammatory activity in vitro and in vivo” (Eur J Med Chem, 2020) can be followed below.

Activity calls are given as the source filed them. The calls are words filed in the database; no cut-off is given here.

The test system of experiment [1] is RAW264.7. Kind of experiment: Inhibition of LPS-induced ROS generation in mouse RAW264.7 cells at 0.5 to 2 uM preincubated for 1 hr followed by LPS stimulation and measured after 6 hrs by DCFH-DA staining based flow cytometry analysis. The class given is functional, cell-based. The conditions noted are these: dose 0.5-2 µM, time 7.0 hrs. The procedure, abridged:
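RAW264.7 cells (1.5 × 10^6/well, grown 24 h) pretreated 1 h with 0.5, 1, 2 µM, then LPS 0.5 µg/mL for 6 h. Loaded with DCFH-DA 30 min at 37 °C, washed three times with cold serum-free medium or PBS. Intracellular ROS read by flow cytometry.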

Experiment [2] relates to RAW264.7. As to the kind of experiment: Activation of Nrf2/HO-1 signalling pathway in mouse RAW264.7 cells assessed as increase in nuclear Nrf2 protein expression at 0.5 to 2 uM preincubated for 1 hr followed by LPS stimulation and measured after 24 hrs by Western blotting analysis. The conditions noted are these: filed as activator, dose 0.5-2 µM, time 25.0 hrs. The class given is cell-based. The procedure, abridged: (§1)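 RAW264.7 cells (2 × 10^6/well, grown 24 h) pretreated 1 h with 0.5, 1, 2 µM, then LPS 0.5 µg/mL for 24 h. Lysed in RIPA with PMSF and phosphatase inhibitors, SDS-PAGE, PVDF transfer. Primary antibodies (anti-Nrf2 or anti-HO-1) 16 h at 4 °C, HRP secondary 1:5000 1 h at room temperature, ECL detection. β-actin used for normalization.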
(In general: Immunoblotting shows a protein as a band on a membrane.)

Experiment [3] has as its system RAW264.7. Kind of experiment: Activation of Nrf2/HO-1 signalling pathway in mouse RAW264.7 cells assessed as increase in HO-1 protein expression at 0.5 to 2 uM preincubated for 1 hr followed by LPS stimulation and measured after 24 hrs by Western blotting analysis. Type of experiment: cell-based. The conditions noted are these: filed as activator, dose 0.5-2 µM, time 25.0 hrs. The procedure, abridged: as §1

Experiment [4] concerns RAW264.7. As to the kind of experiment: Inhibition of MAPK signalling activation in mouse RAW264.7 cells assessed as reduction in LPS-induced ERK phosphorylation at 0.5 to 2 uM preincubated for 1 hr followed by LPS stimulation by Western blotting analysis. The conditions noted are these: dose 0.5-2 µM, TDE = time-dependent effect. Type of experiment: cell-based. The procedure, abridged: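 Pretreatment 1 h with 0.5–2 µM, then LPS 0.5 µg/mL for 30 min. p-IκB, IκB, p-p65, p65, ERK, JNK, p38 and their phosphorylated forms, plus β-actin, detected by Western blot (RIPA lysis, SDS-PAGE, PVDF, primary 16 h at 4 °C, HRP secondary 1:5000, ECL).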

Experiment [5] relates to Rattus norvegicus. Kind of experiment: Antiarthritic activity in Sprague-Dawley rat model of arthritis assessed as reduction in CFA-induced synovial hyperplasia at 20 mg/kg, ig administered daily for 28 days starting from 14 days post-immunization and measured every 3 days by H and E staining based histopathological analysis. Type of experiment: functional, organism-based. The conditions noted are these: time 28.0 day. The procedure, abridged: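 AA rats (male SD, CFA intradermal into right hind paw) dosed intragastrically once daily at 20 or 40 mg/kg from day 14 to day 28. Killed after 29 days. Ankle joints fixed in 4% neutral buffered paraformaldehyde, decalcified in 10% EDTA, sectioned and H&E stained. Scored for synovial hyperplasia, inflammatory cell infiltration and cartilage destruction.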

For the compound `COc1cc(OC)c2c(c1)C(C(O)c1ccc(OCc3ccc(F)cc3)cc1)OC2=O` (stereo not given), the inhibition entry in experiment [1] was “inactive”. The outcome in experiment [2], in experiment [3] and in experiment [5] was Active. Further, the inhibition entry in experiment [4] was “Tde”.
